# Published values collected from several papers.
# Compare with care: the assays were run in different laboratories.
# Target: Calcium/calmodulin-dependent protein kinase type 1 (CAMK1, Homo sapiens, UniProt Q14012)
Structure (SMILES),test,setting,measurement,value
Nc1c(C(=O)NCc2ccc(C(=O)NCCCC3CCCCC3)cc2)cnn1-c1ccccc1,"cell-free assay, competition with immobilised ligand",0.1 µM,remaining binding,100%
CCN(CC)c1ccc(C2=NNC(=O)CC2C)cc1[N+](=O)[O-] (stereo not drawn),"enzyme activity, inhibitor",10 µM,remaining activity,89%
COc1cc2ncnc(Nc3ccc(F)c(Cl)c3)c2cc1OCCCN1CCOCC1,cell-free assay,0.5 µM,remaining signal,102%
COc1cc(-c2cn(C3CCc4c(F)cccc4N(CC(F)(F)F)C3=O)nn2)ccc1-n1cnc(C)c1 (stereo not drawn),"cell-free assay, competition with immobilised ligand",1 µM,remaining binding,100%
COc1cc(Nc2cnc(C#N)c(O[C@H](C)CN(C)C)n2)ncc1-c1cnn(C)c1,"enzyme activity, inhibitor, radiometric",1 µM,remaining activity,92%
Cc1noc([C@H]2C[C@@H](c3ccc(C(F)(F)F)cc3)CN(C(=O)N3CCS(=O)(=O)C3)C2)n1,"cell-free assay, competition with immobilised ligand",1 µM,remaining binding,100%
FC(F)c1nc2ccccc2n1-c1nc(N2CCOCC2)nc(N2CCOCC2)n1,"enzyme activity, inhibitor",10 µM,remaining activity,114%
Nc1ncnc2occ(-c3ccc(NC(=O)Nc4cc(C(F)(F)F)ccc4F)cc3)c12,cell-free assay,20 µM,remaining signal,5.5%
COc1cc(-c2cc(-c3ccc(N4CCNCC4)cc3)cnc2C)cc(OC)c1OC,"enzyme activity, inhibitor",0.1 µM,inhibition,1%
O=C(Nc1cnn(-c2csc(C(=O)NC3COC3)c2)c1)Nc1c(F)cccc1Cl,"enzyme activity, inhibitor",5 µM,remaining activity,98%
Nc1nc(Nc2ccccc2)sc1C(=O)c1c(F)cccc1F,"enzyme activity, inhibitor",10 µM,remaining activity,55%
CCCOc1ccc([C@@H]2[C@@H](C(=O)O)[C@H](c3ccc4c(c3)OCO4)CN2CC(=O)Nc2c(CC)cccc2CC)cc1,"cell-free assay, competition with immobilised ligand",1 µM,remaining binding,100%
CNC(=O)c1cc(Oc2ccc(NC(=O)Nc3ccc(Cl)c(C(F)(F)F)c3)cc2)ccn1,"enzyme activity, inhibitor",0.3 µM,inhibition,-6%
Nc1nc(NC2CCCCC2)sc1C(=O)c1ccccc1,"enzyme activity, inhibitor",10 µM,remaining activity,86%
CC(C)(O)[C@H]1CC[C@H](Nc2ccc3ncc(-c4cccc(C(F)(F)F)c4)n3n2)CC1,"enzyme activity, inhibitor",1 µM,remaining activity,100%
COc1cc2c(Nc3ccc(Br)cc3F)ncnc2cc1OCC1CCN(C)CC1,cell-free assay,0.5 µM,remaining signal,81.6%
CCCS(=O)(=O)Nc1ccc(F)c(C(=O)c2c[nH]c3ncc(-c4ccc(Cl)cc4)cc23)c1F,"enzyme activity, inhibitor",1 µM,inhibition,< 10%
O=C(Nc1cnn(-c2csc(C(=O)NC3COC3)c2)c1)Nc1ccccc1Cl,"enzyme activity, inhibitor",5 µM,remaining activity,87.1%
Cc1ccc(C(=O)Nc2ccc(CN3CCN(C)CC3)c(C(F)(F)F)c2)cc1C#Cc1cnc2cccnn12,enzyme activity,23.5 nM,remaining activity,74%
Cc1cnc(NC2CCOCC2)nc1-n1cnc(C(=O)NC(CN)c2cc(F)cc(Cl)c2)c1 (stereo not drawn),"enzyme activity, inhibitor, radiometric",1 µM,remaining activity,88%
N#CCCc1ccc2c(c1)-c1[nH]c3ccc([N+](=O)[O-])cc3c1CC(=O)N2,cell-free assay,0.5 µM,remaining signal,96%
CCc1ccccc1C(=O)Nc1n[nH]c2c(C)c(F)c(C3C(C#N)=C(C)N(C)C(C)=C3C#N)cc12,"cell-free assay, competition with immobilised ligand",1 µM,remaining binding,76%
Cc1ccc(NC(=O)c2ccc(C)c(C(F)(F)F)c2)cc1C#Cc1nn(C2CCC(O)CC2)c2ncnc(N)c12 (stereo not drawn),cell-free assay,10 µM,remaining signal,62%
Cc1ccc(Nc2nccc(N(C)c3ccc4c(C)n(C)nc4c3)n2)cc1S(N)(=O)=O,"enzyme activity, inhibitor",0.3 µM,inhibition,13%
CC(=O)N1CCC(c2ccc(C(=O)NC3=NCCN3)cc2C(F)(F)F)CC1,"cell-free assay, competition with immobilised ligand",1 µM,remaining binding,100%
c1ccc(CNc2nc(N3CCOc4ccccc43)nc3c2CCCC3)cc1,"target engagement in cells, inhibitor, chemoproteomics",20 mM,inhibition,1.2%
NS(=O)(=O)c1cc(NC(=O)Cc2ccccc2)ccc1Oc1cccc(Cl)c1,"cell-free assay, competition with immobilised ligand",1 µM,remaining binding,90%
CCN(CC)CCNC(=O)c1c(C)[nH]c(/C=C2\C(=O)Nc3ccc(F)cc32)c1C,"enzyme activity, inhibitor",10 µM,inhibition,87%
Cc1cc(-n2nc(Cc3cc(F)cc(C(F)(F)F)c3)nc2C)ccc1C(N)=O,"cell-free assay, competition with immobilised ligand",1 µM,remaining binding,90%
CN1CC(Oc2cnc(C#N)cc2-c2ccn3nc(NC(=O)C4CC4)cc3c2)C1,"enzyme activity, inhibitor",1 µM,inhibition,1%
